Results from ChEMBL document CHEMBL1157985, “Antiplasmodial and cytotoxic activity of natural bisbenzylisoquinoline alkaloids” (J Nat Prod, 1999).

Key:
[1] = system: Plasmodium falciparum; assay: Antiplasmodial activity against chloroquine-sensitive Plasmodium falciparum D6 infected human erythrocytes as [3H]hypoxanthine uptake after 24 hrs; format: functional, organism-based
How it was run: (§1)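 P. falciparum (D6, W2) cultured in type A+ human erythrocytes, RPMI-1640 with NaHCO3, HEPES and 10% heat-inactivated human plasma, 37 °C under 5% O2/5% CO2/90% N2. Infected red cells at 0.5-1.0% parasitemia, 1.0% hematocrit exposed to compound, duplicate seven-point series, 24 h; then 0.5 μCi [3H]hypoxanthine per well for 18 h more. Filter harvest, scintillation counting; IC50 by nonlinear regression versus zero-drug controls.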

[2] = system: Plasmodium falciparum; assay: Antiplasmodial activity against chloroquine-resistant Plasmodium falciparum W2 infected human erythrocytes as [3H]hypoxanthine uptake after 24 hrs; format: functional, organism-based; how it was run: as §1
[3] = system: KB; assay: Cytotoxicity against human KB cells after 72 hrs by SRB assay; format: functional; conditions: read-out: ED50 (the source's name)
How it was run: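 KB-3 cells grown in DMEM with 10% FBS at 37 °C and 5% CO₂ to 60–70% confluence, then used 1 day after a medium change. Samples were dissolved in DMSO and serially diluted in 10% aqueous DMSO. 5×10⁴ cells were exposed for 72 h at 37 °C, then TCA-fixed, stained with 0.4% SRB and read at 515 nm. Zero-day control was subtracted and values expressed relative to solvent control; ED50 by nonlinear regression.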

[4] = Selectivity index, ratio of ED50 for human KB cells to IC50 for […] Plasmodium falciparum D6; format: functional
[5] = Selectivity index, ratio of ED50 for human KB cells to IC50 for chloroquine-resistant Plasmodium falciparum W2; format: functional

SMILES | IC50 [1] [nM] | IC50 [2] [nM] | EC50 [3] [nM] | Selectivity Index [4] | Selectivity Index [5]
COc1ccc2cc1Oc1ccc(cc1)C[C@H]1c3c(cc(OC)c(OC)c3Oc3cc4c(cc3OC)CCN(C)[C@@H]4C2)CCN1C [OBABERINE] | 371 | 347 | 13800 | 37 | 40
COc1cc2c3cc1Oc1c(O)c(OC)cc4c1[C@@H](Cc1ccc(O)c(c1)Oc1ccc(cc1)C[C@@H]3N(C)CC2)N(C)CC4 [OBAMEGINE] | 354 | 825 | 14100 | 40 | 17
COc1ccc2cc1Oc1ccc(cc1)C[C@@H]1c3cc(c(OC)cc3CCN1C)Oc1c(OC)c(OC)cc3c1[C@@H](C2)N(C)CC3 [PHAEANTHINE] | 305 | 498 | 10800 | 35 | 22
C=C[C@H]1CN2CC[C@H]1C[C@H]2[C@H](O)c1ccnc2ccc(OC)cc12 [QUININE] | 23.4 | 250 | > 55400 | >285 | >222
COc1ccc2cc1Oc1ccc(cc1)C[C@@H]1NCCc3cc(OC)c4c(c31)Oc1cc3c(cc1O4)CCN(C)[C@H]3C2 [TRILOBINE] | 169 | 451 | 8300 | 49 | 19
